Consider two compounds from ChEMBL document CHEMBL4024783, “Alkylated Piperazines and Piperazine-Azole Hybrids as Antifungal Agents” (J Med Chem, 2018).

Data set [1] concerns Candida albicans. As to the kind of experiment: Antifungal activity against itraconazole and fluconazole resistant Candida albicans ATCC MYA-1003 after 48 hrs by broth dilution method. The conditions noted are these: Candida albicans, ATCC MYA-1003, 48 h. It counts as functional. The method in brief: (§1)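 CLSI M27-A3 broth microdilution with minor modifications. Overnight YPD culture grown at 35 °C, 200 rpm, adjusted to OD600 0.12, diluted in RPMI 1640 buffered to pH 7.0 with 0.165 M MOPS to a final 1–2 × 10^3 CFU/mL. Test compounds at 0.015–31.3 µg/mL, 48 h at 35 °C, DMSO <1.25%. […] Triplicate.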

In data set [2] the test system is Candida albicans. The data set is described as follows: Inhibition of 14alpha-demethylase in Candida albicans ATCC 10231 assessed as 14alpha-methyl ergosta-8,24(28)-dien-3beta,6alpha-diol levels at 0.975 ug/mL by GC-MS analysis. Also on record: scale not given: the % may be the effect or the level left. In outline:
(§2)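 C. albicans ATCC 10231 was treated with drug or DMSO (no-drug control). Sterols were extracted and analysed by GC-MS; lanosterol, eburicol, ergosterol and 14α-methyl ergosta-8,24(28)-diene-3β,6α-diol were quantified as percent of sterols.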

For data set [3], the system named is Candida albicans. The data set is described as follows: Antifungal activity against Candida albicans ATCC 64124 after 48 hrs by broth dilution method. Format: functional. The conditions noted are these: Candida albicans, ATCC 64124, 48 h. In outline:
as §1

The nature of data set [4]: Solubility of the compound in DMSO. It counts as physicochemical.
Data set [5] relates to Candida albicans. The data set is described as follows: Antifungal activity against Candida albicans ATCC 10231 at 7.8 ug/mL incubated for 1 hr by propidium iodide staining-based fluorescence microscopic method. It counts as functional. The method in brief: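 C. albicans ATCC 10231 grown overnight in YPD broth at 35 °C with shaking at 200 rpm, then transferred to RPMI 1640. Cells were exposed to drug and stained with propidium iodide, which enters only cells with compromised membranes. Uptake was judged by fluorescence microscopy against an untreated control.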

The subject of data set [6] is Candida albicans. As to the kind of experiment: Inhibition of 14alpha-demethylase in Candida albicans ATCC 10231 assessed as ergosterol levels at 0.975 ug/mL by GC-MS analysis. Also on record: scale not given: the % may be the effect or the level left. In outline:
as §2

Data set [7] deals with Candida albicans. As to the kind of experiment: Antibiofilm activity against voriconazole resistant Candida albicans ATCC 64124 sessile cells incubated for 24 hrs by XTT reduction assay. It counts as functional. The conditions noted are these: ATCC 64124, 24 h. The method in brief:
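Strain B grown overnight in YPD broth at 35 °C, diluted to OD600 0.1 (~10^6 CFU/mL), then grown statically for 24 h at 37 °C to form biofilm. Washed with PBS, then drug in RPMI 1640 at 0.12–62.5 µg/mL for 24 h at 37 °C. Read-out: XTT 0.5 mg/mL with menadione 1 µM, 2 h, A490. SMIC50/SMIC80 are 50%/80% decreases versus drug-free biofilm. Duplicate.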

Data set [8] deals with Candida albicans. As to the kind of experiment: Inhibition of 14alpha-demethylase in Candida albicans ATCC 10231 assessed as lanosterol levels at 0.975 ug/mL by GC-MS analysis. Also on record: scale not given: the % may be the effect or the level left. The method in brief: as §2
Data set [9] deals with Candida parapsilosis. As to the kind of experiment: Antifungal activity against Candida parapsilosis ATCC 22019 after 48 hrs by broth dilution method. Format: functional. The following applies: Lodderomyces parapsilosis, ATCC 22019, 48 h.
The test system of data set [10] is Aspergillus terreus. As to the kind of experiment: Antifungal activity against Aspergillus terreus ATCC MYA-3633 after 48 hrs by broth dilution method. It counts as functional. The following applies: Aspergillus terreus, ATCC MYA-3633, 48 h. The method in brief: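 Molds tested per CLSI M38-A2. Spores were harvested from sporulating PDA cultures by filtering through glass wool and counted on a hemocytometer. Serial dilutions (0.03–31.3 µg/mL) were made in RPMI 1640 buffered to pH 7.0 with 0.165 M MOPS, final inoculum 5 × 10^5 CFU/mL.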

The test system of data set [11] is Candida albicans. As to the kind of experiment: Antifungal activity against itraconazole and fluconazole resistant Candida albicans ATCC MYA-1237 after 48 hrs by broth dilution method. It counts as functional. The conditions noted are these: Candida albicans, ATCC MYA-1237, 48 h. In outline: as §1
Data set [12] deals with Candida parapsilosis. As to the kind of experiment: Antifungal activity against Candida parapsilosis ATCC 22019 after 48 hrs in the presence of 10% FBS by broth dilution method. It counts as functional. The following applies: Lodderomyces parapsilosis, ATCC 22019, 48 h.
A short description of data set [13]: Aqueous solubility of the compound. Format: physicochemical. The following applies: buffer.
Data set [14] has as its system Aspergillus flavus. The data set is described as follows: Antifungal activity against Aspergillus flavus ATCC MYA-3631 after 48 hrs by broth dilution method. It counts as functional. The conditions noted are these: ATCC MYA-3631, 48 h.
Data set [15] relates to Pichia kudriavzevii. The data set is described as follows: Antifungal activity against Candida krusei ATCC 6258 after 48 hrs by broth dilution method. Format: functional. The conditions noted are these: Pichia kudriavzevii, ATCC 6258, 48 h. The method in brief: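 Yeasts tested per CLSI M27-A3 with minor changes. An overnight YPD culture (35 °C, 200 rpm) was adjusted to OD600 0.12 and diluted in MOPS-buffered RPMI 1640 (pH 7.0) to a final 1–2 × 10^3 CFU/mL. Compounds 0.015–31.3 µg/mL, DMSO <1.25%.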

Data set [16] relates to Aspergillus nidulans. As to the kind of experiment: Antifungal activity against Aspergillus nidulans ATCC 38163 after 48 hrs by broth dilution method. It counts as functional. The following applies: Aspergillus nidulans, ATCC 38163, 48 h. In outline: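 A. nidulans run per CLSI M38-A2. PDA spores were filtered through glass wool and counted by hemocytometer. Test range 0.03–31.3 µg/mL in MOPS-buffered RPMI 1640 (pH 7.0), final 5 × 10^5 CFU/mL.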

For data set [17], the system named is Candida albicans. As to the kind of experiment: Antifungal activity against Candida albicans ATCC 10231 after 48 hrs by broth dilution method. It counts as functional. The following applies: ATCC 10231, 48 h.
The test system of data set [18] is Candida albicans. The data set is described as follows: Ratio of MIC80 for voriconazole resistant Candida albicans ATCC 64124 sessile cells to MIC for voriconazole resistant Candida albicans ATCC 64124. It counts as functional.
The subject of data set [19] is Candida albicans. As to the kind of experiment: Inhibition of 14alpha-demethylase in Candida albicans ATCC 10231 assessed as total sterol levels at 0.975 ug/mL by GC-MS analysis. Also on record: scale not given: the % may be the effect or the level left. The method in brief: as §2
The test system of data set [20] is Candida albicans. As to the kind of experiment: Antifungal activity against itraconazole and fluconazole resistant Candida albicans ATCC 90819 after 48 hrs by broth dilution method. It counts as functional. The conditions noted are these: Candida albicans, ATCC 90819, 48 h. In outline:
as §1

Data set [21] concerns Candida albicans. The data set is described as follows: Antifungal activity against itraconazole and fluconazole susceptible Candida albicans ATCC MYA-2310 after 48 hrs by broth dilution method. It counts as functional. The following applies: Candida albicans, ATCC MYA-2310, 48 h.
Data set [22] relates to Nakaseomyces glabratus. As to the kind of experiment: Antifungal activity against Candida glabrata ATCC 2001 after 48 hrs by broth dilution method. The conditions noted are these: Nakaseomyces glabratus, CBS 138, 48 h. It counts as functional, CBS 138.
Data set [23] relates to Candida albicans. The data set is described as follows: Antifungal activity against Candida albicans ATCC 10231 after 48 hrs in the presence of 10% FBS by broth dilution method. Format: functional. The conditions noted are these: ATCC 10231, 48 h.
In data set [24] the test system is Candida albicans. As to the kind of experiment: Inhibition of 14alpha-demethylase in Candida albicans ATCC 10231 assessed as eburicol levels at 0.975 ug/mL by GC-MS analysis. Also on record: scale not given: the % may be the effect or the level left. In outline: as §2
The subject of data set [25] is Candida albicans. As to the kind of experiment: Antifungal activity against itraconazole and fluconazole susceptible Candida albicans ATCC MYA-2876 after 48 hrs by broth dilution method. It counts as functional. The conditions noted are these: Candida albicans, ATCC MYA-2876, 48 h.
Data set [26] has as its system Aspergillus nidulans. As to the kind of experiment: Antifungal activity against Aspergillus nidulans ATCC 38163 after 48 hrs in the presence of 10% FBS by broth dilution method. Format: functional. The conditions noted are these: ATCC 38163, 48 h.
For data set [27], the system named is Candida albicans. As to the kind of experiment: Antifungal activity against Candida albicans ATCC 10231 at […] ug/mL incubated for 1 hr by propidium iodide staining-based fluorescence microscopic method. Format: functional.

Converted amounts (≈) assume the structure as drawn. The source made the active and inactive calls. The rule behind the calls is not given here.

Turning to `CCCCCCCCCCCCN1CCN(CC(O)(Cn2cncn2)c2ccc(Cl)cc2Cl)CC1` (stereo not drawn), the MIC was found to be 3.7 µM (≈ 1.94 µg/mL) in data set [1]; 14.9 µM (≈ 7.82 µg/mL) in [3]; 0.46 µM (≈ 0.241 µg/mL) in data set [9]; 3.7 µM (≈ 1.94 µg/mL) in data set [10]; 7.4 µM (≈ 3.88 µg/mL) in data set [11]; 0.24 µg/mL in [12]. The MIC in data set [14] was determined as 7.4 µM (≈ 3.88 µg/mL); in data set [15], 3.7 µM (≈ 1.94 µg/mL); in data set [16] it was 3.7 µM (≈ 1.94 µg/mL); in data set [17], 3.7 µM (≈ 1.94 µg/mL); in [20], 7.4 µM (≈ 3.88 µg/mL); in data set [21], 7.4 µM (≈ 3.88 µg/mL). Also, the MIC in data set [22] amounted to 1.9 µM (≈ 0.997 µg/mL); in [23] it was 1.95 µg/mL; in data set [25], 7.4 µM (≈ 3.88 µg/mL); in data set [26], 3.9 µg/mL. For the same compound, the Activity in data set [2] was 11.1%; in data set [6], 50.6%; in data set [8] it was 29.5%; in [19], 3.56 to 4.08%; in data set [24], 1.15%. Moreover, the solubility entry in data set [4] and in data set [13] was “Soluble” in each case. Besides, in [5], the result was inactive. Moreover, the MIC50 in data set [7] worked out at 15.6 µg/mL (≈ 29.7 µM). The MIC80 in data set [7] came to 31.3 µg/mL (≈ 59.7 µM). Besides, in data set [18], the Ratio is on record as 2 - 4.
For the compound `CCCCCCCCCCCCCCOC[C@H]1O[C@H](O[C@@H]2[C@@H](O)[C@H](O[C@H]3O[C@H](CN)[C@@H](O)[C@H](O)[C@H]3N)[C@@H](N)C[C@H]2N)[C@H](O)[C@@H](N)[C@@H]1O`, in data set [27], the result was Active.
